# Source: PubChem BioAssay AID688 (PCMD, 2007)
# Hit rate of the full screen: of about 27,000 compounds, about 250 (0.93%) were called active.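 How the source made its calls: active means mutant luminescence inhibited past about 50% while wild type luminescence and mutant growth stay under set limits (limit read from the data); inconclusive means mutant versus wild type luminescence inhibition gap past a set limit; inactive means the rest.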 This excerpt belongs to a sample that is enriched for actives.
# Test: mutant yeast GCN4 reporter luminescence inhibitors – S. cerevisiae, eIF2B-epsilon R284H, Beta-Glo luminescence, primary screen (AID 688)
# Details: GCN4-lacZ luminescence; growth inhibition: measured here: mutant yeast growth, toxicity, concentration not given here; inhibition: stronger effect = higher value, screened at 25 µM (by protocol)
# Outline: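 System: Yeast eIF2B-epsilon R284H mutant carrying GCN4–beta-galactosidase fusion | Read-out basis: Percent inhibition, luminescence and growth | Compound: 25 µM single dose | Times: 16 h at 30 °C exposure | Measured by: Luminescence and A595 | Buffer or medium: YPD medium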
SMILES,growth inhibition,inhibition
CCOc1ccc(NC(=O)CN2CCN(CC(=O)Nc3ccc(OC)cc3)CC2)cc1,9.09%,-13.6% (inactive)
COc1ccc(OC)c(NC(=O)CN2CCN(C(=O)c3ccco3)CC2)c1,18.5%,17.4% (inactive)
CC(C)(C)n1nnnc1C(c1ccc(Cl)cc1)N1CCSCC1 (stereo not drawn),-17.4%,13.7% (inactive)
CCOCCn1c(C(C)C)nc2ccccc21,–,-14.4% (inactive)
COC(=O)C1=C(C)Nc2ncnn2C1c1cccnc1 (stereo not drawn),10%,1.7% (inactive)
O=C(NC1(C(F)(F)F)NC(=O)N(Cc2cccnc2)C1=O)c1ccccc1Cl (stereo not drawn),-9.52%,12.7% (inactive)
CCOc1ccc(C(=O)NC(C(=O)NCc2ccccn2)C(C)C)cc1 (stereo not drawn),-4.76%,-9.95% (inactive)
O=C(O)CCSc1nnc(-c2ccccc2)n1-c1ccccc1,-9.09%,19.8% (inactive)
O=C(CN1C(=O)CC(c2ccccc2)=Nc2ccccc21)NC1CCCCC1,-28.6%,18.7% (inactive)
C/C(=N\NS(=O)(=O)c1ccc(Br)cc1)c1cccs1,2.78%,11% (inactive)
CC1(C)Cc2c(sc3nc(SCC(=O)NCc4ccccc4)n(-c4ccccc4)c(=O)c23)CS1,-11.9%,-11% (inactive)
Cc1ccc(S(=O)(=O)c2c(COC(=O)c3cccc(Cl)c3)c(-c3ccccc3)nn2C)cc1,12.1%,35.8% (inactive)
O=C(CCCn1c(=O)oc2ccccc21)Nc1cccnc1,-21.7%,22.3% (inactive)
O=C1c2ccccc2C(=O)N1CCCc1nc(-c2ccccc2)no1,-5.56%,-17.2% (inactive)
Cc1nc(N2CCOCC2)nc2c1CCCC2,15%,16.9% (inactive)
CCOC(=O)CSc1nnc(CNc2ccc(F)cc2)o1,3.45%,19.4% (inactive)
O=C(CSc1nnc(-c2ccccn2)n1-c1ccccc1)Nc1ccc2c(c1)OCO2,-57.1%,55.6% (active)
COc1cc(OC)nc(NC(=O)CCl)n1,-16.7%,3.82% (inactive)
CCOc1ccc(N=C2SC(C(=O)O)CC(=O)N2C)cc1 (stereo not drawn),12%,24.2% (inactive)
CCOc1ccccc1N=C1NC(=O)CS1,–,-14.3% (inactive)
CC(=O)OCc1cc2cc(C)ccc2[nH]c1=O,-2.5%,-23.7% (inactive)
CCN(CC(=O)Nc1ccccc1OC)C(=O)Cn1cnc2ccccc2c1=O,-14.3%,6.69% (inactive)
Cc1cccc(NC(=O)/C(=C\c2ccco2)NC(=O)c2ccccc2)c1,10.8%,15.4% (inactive)

SMILES,growth inhibition,inhibition
Cn1c2c(c(=O)n(C)c1=O)C(c1cccc([N+](=O)[O-])c1)Nc1ccccc1O2 (stereo not drawn),-14.3%,20.4% (inactive)
O=C(CSc1nnc(-c2cccnc2)n1CCc1ccccc1)NCc1ccccc1,–,-28.6% (inactive)
O=C(c1cccc2ccccc12)N1CCN(c2ccccc2F)CC1,10.7%,8.17% (inactive)
CC(C)CC(N=C1NC(C)(C)Cc2ccccc21)C(=O)O (stereo not drawn),21.1%,6.22% (inactive)
CCCCOC(=O)Cn1c(=N)n(CCN(CC)CC)c2ccccc21,19.4%,17.1% (inactive)
CC(C)(C)NC(=O)c1cc(NC(=O)c2ccco2)cc(NC(=O)c2ccco2)c1,–,11.3% (inactive)
CCCCNC(=O)C1CCCNC1=O (stereo not drawn),26.5%,22.2% (inactive)
COc1ccc(-n2nnnc2SCC(=O)Nc2ccccc2)cc1,-13.6%,0.65% (inactive)
CCCC(C)C(=O)Nc1ccc(NC(C)=O)cc1 (stereo not drawn),2.78%,11.4% (inactive)
O=C(O)c1cc(S(=O)(=O)N2CCCCCC2)c(Cl)cc1Cl,–,8.58% (inactive)
O=C1CCCc2nn(-c3ccccc3)nc21,7.14%,6.25% (inactive)
CC(=O)NC1=NN(C(C)=O)C(C)(c2ccc(Cl)s2)S1 (stereo not drawn),6.67%,44.3% (inactive)
CCOC(=O)CSc1nccc(N(C)C)c1C#N,12%,24.8% (inactive)
Cn1c(Cc2cccc3ccccc23)nnc1SCC(=O)N1CCN(c2cccc(Cl)c2)CC1,2.78%,15.8% (inactive)
COc1ccc(C2C(C(C)=O)=C(O)C(=O)N2Cc2cccnc2)cc1 (stereo not drawn),–,-0.66% (inactive)
CCOC(=O)c1[nH]c2ccc(OC)cc2c1NC(=O)N1CCOCC1,–,-48.6% (inactive)
COCc1nnc(NC(=O)CS(=O)(=O)Cc2ccccc2)s1,-13.8%,8.87% (inactive)
COCC(=O)Nc1ccc(Br)cc1,-9.52%,-24.5% (inactive)
O=C(O)CSc1nccn1-c1cccc(Cl)c1,-14.3%,-8.74% (inactive)
CC(C)C(NC(=O)c1ccc(Cl)cc1)C(=O)O (stereo not drawn),16.2%,27.4% (inactive)
CCCCCCNCCn1cnc2c(N)ncnc21,–,37.2% (inactive)
CCOC(=O)C1=C(CSc2nnnn2C)N(C)C(=O)NC1c1ccccc1 (stereo not drawn),-2.7%,19.9% (inactive)
Cc1cc(C)n(-c2cc(Oc3ccccc3)ncn2)n1,-5.56%,0% (inactive)

SMILES,growth inhibition,inhibition
Cc1cccc(C)c1NC(=O)CCCSc1nnc(-c2ccco2)n1-c1ccccc1,11.5%,-14.1% (inactive)
COc1ccccc1NC(=O)CC(NCCN(C)C)C(=O)O (stereo not drawn),18.9%,15.2% (inactive)
CCCOc1cc(C)c(S(=O)(=O)n2nnc3ccccc32)cc1C,12.9%,11.9% (inactive)
O=c1[nH]c2c(c(=O)n1Cc1ccccc1)CCC2,10.8%,17.1% (inactive)
CCC(=O)c1ccc(OCC(O)CN2CC(C)OC(C)C2)cc1 (stereo not drawn),4.55%,-8.08% (inactive)
Cc1cc(NC(=O)CCC2COc3ccccc3O2)no1 (stereo not drawn),–,-23.3% (inactive)
O=C(Nc1nc2ccc(S(=O)(=O)N3CCCC3)cc2s1)C1CCCO1 (stereo not drawn),-18.2%,18.6% (inactive)
CCc1c(-c2ccccc2)nc(N)c(C#N)c1-c1cccs1,-19.1%,15.9% (inactive)
O=c1[nH][nH]c(C(F)(F)F)c1C=NCc1ccccc1Cl,12.5%,12% (inactive)
C[C@H](NC(=O)OC(C)(C)C)c1nnc(SCC(=O)Nc2ccc(Br)cc2)o1,-11.1%,14.5% (inactive)
CCCC(=O)N(CCc1ccccc1)Cc1nc2ccccc2c(=O)[nH]1,19%,-3.55% (inactive)
O=C(c1cc2sccc2n1Cc1ccc(F)cc1)N1CCc2ccccc21,13.5%,26.8% (inactive)
Cc1c(C(=O)CN2CCOCC2)[nH]c2ccccc12,18.5%,16.8% (inactive)
CCOC(=O)C1=C(C)NC2=C(C(=O)CC(C)(C)C2)C1c1ccsc1 (stereo not drawn),-7.5%,9.79% (inactive)
CCc1nnc(NC(=O)CSc2nc3ccccc3c(=O)n2CCCOC)s1,-4.35%,-1.74% (inactive)
CC(=O)Nc1ccc(NC(=O)CSCc2cnn(-c3ccccc3)c2-n2cccc2)cc1,-16.7%,13.1% (inactive)
Cc1cc2nnc(SCC(=O)N3CCN(c4ccccc4)CC3)n2c(N)n1,-13.6%,24.8% (inactive)
Cc1[nH][nH]c(=O)c1N=Nc1ccccc1,8.33%,28.6% (inactive)
COC(=O)c1cccc(N(C(=O)c2ccco2)C(C(=O)NC2CCCC2)c2ccco2)c1 (stereo not drawn),–,-17.9% (inactive)
CC(C)n1c(-c2cccs2)nc2ccccc21,14.7%,15% (inactive)
CCC(C)NC(=O)CCCc1ccccc1 (stereo not drawn),-2.38%,7.79% (inactive)
CCn1c(=O)cc(O)c2ccccc21,11.1%,2.94% (inactive)
O=C(Nc1nncs1)c1cccc(S(=O)(=O)N2CCCCC2)c1,-27.3%,-2.85% (inactive)

SMILES,growth inhibition,inhibition
COc1ccc(C2N=C(N)N=C(N)N2c2ccccc2)cc1OC (stereo not drawn),-25%,-6.05% (inactive)
Nn1c(Cc2cccc3ccccc23)nnc1SCC(=O)N1CC(=O)Nc2ccccc21,7.35%,9.26% (inactive)
CC(=O)NC1(c2cccc(F)c2)CCN(CC(=O)NC(C)C)CC1,4.55%,8.86% (inactive)
c1csc(-c2nc(-c3ccncc3)no2)c1,6.45%,2.34% (inactive)
COc1ccc(CN(CC(=O)NC2CCCC2)C(=O)CCC(=O)Nc2cc(C)on2)cc1,-15.6%,-35.1% (inactive)
CCOc1ccc(S(=O)(=O)NCC2CCCO2)cc1 (stereo not drawn),5.88%,10.3% (inactive)
C/C=C/C(=O)OCC(=O)Nc1ccc(F)cc1Cl,-4.76%,19.8% (inactive)
CS(=O)(=O)c1ccc2nc(NC(=O)C3C4C=CC(C4)C3C(=O)O)sc2c1 (stereo not drawn),-6.9%,55.1% (active)
Cc1cc(=O)oc(C)c1C(=O)Nc1cnc2ccccc2c1,-3.7%,17.1% (inactive)
O=C(Nc1cccnc1)c1noc2c1CCCCC2,3.45%,69% (active)
Cc1cccc(NC(=O)C2CC(=O)OC23CCCC3)c1 (stereo not drawn),11.5%,-11.9% (inactive)
COCCNS(=O)(=O)c1cc(Br)ccc1OC,9.09%,18.4% (inactive)
c1ccc(CCc2nc(-c3ccncc3)no2)cc1,15.2%,50.4% (active)
CCN(CC)CCCN1C(=O)C(=O)/C(=C(/O)c2c(C)nc3ccccn23)C1c1ccc(C)o1 (stereo not drawn),3.45%,7.68% (inactive)
Cc1nc2cc(NC(=O)NCc3ccccc3)ccc2o1,-9.52%,-14.4% (inactive)
O=C(Nc1ccc(S(=O)(=O)N2CCCC2)cc1Cl)C1=COCCO1,-13.8%,17.1% (inactive)
CCOC(=O)c1ccccc1NS(=O)(=O)c1ccc(OC)cc1,10.5%,-13% (inactive)
CC/C(=N\O)C(C)(C)/[N+]([O-])=C/c1ccc(Br)cc1,5.26%,9.15% (inactive)
CCn1nnc(NC(=O)c2cc(Cl)c(OC)c(Cl)c2)n1,18.5%,17.4% (inactive)
COC(=O)c1ccc(Sc2ccc(F)cc2)c(N)c1,27%,23.2% (inactive)
